# Data: ChEMBL document CHEMBL1144135, “Synthesis of 11,12-epoxydrim-8,12-en-11-ol, 11,12-diacetoxydrimane, and warburganal from (-)-sclareol” (J Nat Prod, 1999)
# Assays:
# Assay type in all cases: functional, cell-based
# P388 = experiment: Antitumor activity against mouse P388 cells
# Summary of the method: (§1)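 Cells from four lines (P-388, A-549, HT-29, MEL-28) were tested in parallel with reference standards. Activity was read out as IC50 in […], using a previously published antitumor assay protocol.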
# A549 = experiment: Antitumor activity against human A549 cells; summary of the method: as §1
# HT-29 = experiment: Antitumor activity against human HT-29 cells; summary of the method: as §1
# [1] = Antitumor activity against human SK MEL28 cells; details: SK-MEL-28; summary of the method: as §1
structure (smiles),measurement,setting,value
CC1(C)CCC[C@]2(C)[C@@H]3C(=CO[C@@H]3O)CC[C@@H]12,IC50,P388,0.5 µg/mL
same,IC50,A549,0.5 µg/mL
same,IC50,HT-29,1 µg/mL
same,IC50,[1],1 µg/mL
O=c1[nH]cc(F)c(=O)[nH]1 [FLUOROURACIL],IC50,P388,0.02 µg/mL
same,IC50,A549,0.1 µg/mL
same,IC50,HT-29,0.1 µg/mL
same,IC50,[1],0.1 µg/mL
CN(Cc1cnc2nc(N)nc(N)c2n1)c1ccc(C(=O)N[C@@H](CCC(=O)O)C(=O)O)cc1 [METHOTREXATE],IC50,P388,0.002 µg/mL
same,IC50,A549,0.005 µg/mL
same,IC50,HT-29,0.01 µg/mL
same,IC50,[1],0.01 µg/mL
CC1(C)CCC[C@]2(C)[C@@H](C=O)C(C=O)=CC[C@@H]12 [POLYGODIAL],IC50,P388,1.2 µg/mL
same,IC50,A549,2.5 µg/mL
same,IC50,HT-29,2.5 µg/mL
same,IC50,[1],2.5 µg/mL
COc1cccc2c1C(=O)c1c(O)c3c(c(O)c1C2=O)C[C@@](O)(C(=O)CO)C[C@@H]3O[C@H]1C[C@H](N)[C@H](O)[C@H](C)O1.Cl [DOXORUBICIN HYDROCHLORIDE],IC50,P388,0.1 µg/mL
same,IC50,A549,0.025 µg/mL
same,IC50,HT-29,0.5 µg/mL
same,IC50,[1],0.5 µg/mL
